22 compounds from ChEMBL document CHEMBL1153441 (J Med Chem, 2009) can be followed below.

SMILES strings stand for the structures.

What is called Ki is the equilibrium dissociation constant of an inhibitor or competing ligand from its target. One may read the EC50 as the concentration needed to bring the measured effect to its halfway point. Broadly, the IC50 is the concentration that inhibits the measured activity by half.

For assay [1], the target named is T1, 5-hydroxytryptamine receptor 7 (Homo sapiens, UniProt P34969). The experiment in a line: Displacement of [3H]LSD from human recombinant 5HT7 receptor expressed in CHOK1 cells. Type of assay: cell-based, CHO-K1. The procedure, abridged: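 Transfected CHO-K1 membranes in 50 mM Tris-HCl, 10 mM MgSO4, 0.5 mM EDTA, pH 7.4, incubated 120 min at 27 °C with 3 nM [3H]LSD; nonspecific binding with 25 µM clozapine. Ligands screened at 1 µM, then six-concentration curves if displacement over 55%.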
T1 sequence (P34969 whole entry): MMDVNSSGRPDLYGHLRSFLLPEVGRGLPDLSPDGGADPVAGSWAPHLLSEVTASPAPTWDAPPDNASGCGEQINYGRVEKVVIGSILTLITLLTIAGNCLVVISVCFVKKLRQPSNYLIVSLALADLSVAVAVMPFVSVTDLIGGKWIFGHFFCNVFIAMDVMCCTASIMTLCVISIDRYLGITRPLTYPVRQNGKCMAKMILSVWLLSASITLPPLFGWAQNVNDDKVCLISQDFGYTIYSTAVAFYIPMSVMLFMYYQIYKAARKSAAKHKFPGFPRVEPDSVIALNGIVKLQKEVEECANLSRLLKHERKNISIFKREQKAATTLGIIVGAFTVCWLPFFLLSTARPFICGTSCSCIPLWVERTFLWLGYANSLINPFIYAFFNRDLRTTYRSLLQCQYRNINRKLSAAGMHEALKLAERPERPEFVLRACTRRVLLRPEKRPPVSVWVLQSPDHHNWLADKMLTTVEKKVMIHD
In general terms: Displacement assays read how much labelled ligand stays bound in the presence of the test substance.

Assay [2] has as its target T2, 5-hydroxytryptamine receptor 1A (Homo sapiens, UniProt P08908).
T2 sequence (P08908 whole entry): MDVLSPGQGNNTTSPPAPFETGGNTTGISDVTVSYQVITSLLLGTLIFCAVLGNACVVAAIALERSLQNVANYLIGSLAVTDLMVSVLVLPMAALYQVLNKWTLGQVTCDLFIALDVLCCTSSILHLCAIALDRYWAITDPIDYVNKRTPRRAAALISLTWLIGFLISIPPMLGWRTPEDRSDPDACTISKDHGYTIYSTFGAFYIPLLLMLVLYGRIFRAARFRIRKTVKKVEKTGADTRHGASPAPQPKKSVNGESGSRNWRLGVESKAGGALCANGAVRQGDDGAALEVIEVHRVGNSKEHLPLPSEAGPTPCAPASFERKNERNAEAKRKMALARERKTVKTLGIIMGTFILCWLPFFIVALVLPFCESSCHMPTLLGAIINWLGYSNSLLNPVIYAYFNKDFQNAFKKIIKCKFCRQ
The experiment in a line: Displacement of [3H]8-OH-DPAT from human recombinant 5HT1A receptor expressed in HEK293 cells. Type of assay: cell-based. Put shortly:
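Membranes from HEK-293 cells expressing human 5-HT1A receptor were incubated in the dark with 4.9 nM [3H]-8-OH-DPAT for 120 min at 37 °C in 50 mM Tris-HCl, 5 mM MgSO4, pH 7.4. Nonspecific binding was taken with 10 µM 5-HT. Filters were presoaked in 0.5% PEI, and bound radioactivity was counted by scintillation. Compounds were screened at 1 µM, then given six-point curves; Ki was derived by Cheng-Prusoff. Triplicates, 2-4 experiments.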

The target of assay [3] is T1, 5-hydroxytryptamine receptor 7. Nature of the assay: Agonist activity at human recombinant 5HT7 receptor expressed in CHOK1 cells assessed as increase in cAMP levels by HTRF assay. Type of assay: functional, cell-based, CHO-K1. (cAMP levels reflect the balance of adenylyl cyclase and phosphodiesterase activity.)
The target is the same in assay [4]. The experiment in a line: Agonist activity at human recombinant 5HT7 receptor expressed in CHOK1 cells assessed as increase in cAMP levels by HTRF assay relative to serotonin. The settings on record: CHO-K1. Type of assay: functional, cell-based.
Assay [5] has the same target. The experiment in a line: Antagonist activity at human recombinant 5HT7 receptor expressed in CHOK1 cells assessed as inhibition of serotonon-induced increase in cAMP levels by HTRF assay. The class given is functional, cell-based. The settings on record: CHO-K1.
Another assay is filed under the species Homo sapiens. Nature of the assay: Selectivity for human recombinant 5HT7 receptor over human recombinant 5HT1A receptor.
For assay [6], the target named is T3, 5-hydroxytryptamine receptor 1A (Homo sapiens) (UniProt P08908).
T3 sequence (whole entry): T2 sequence (P08908 whole entry)
Nature of the assay: Displacement of [3H]8-OH-DPAT from human recombinant 5HT1A receptor expressed in HEK293 cells at 1 uM. The class given is cell-based. Put shortly:
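Membranes from transfected HEK-293 cells in 50 mM Tris-HCl, 5 mM MgSO4, pH 7.4, incubated in the dark 120 min at 37 °C with 4.9 nM [3H]8-OH-DPAT and 1 µM ligand (hydrochloride salt), triplicate. Nonspecific binding with 10 µM 5-HT. Filtration on 0.5% PEI-soaked filters, ice-cold Tris washes, scintillation counting; percent displacement.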

Assay [7] deals with T1, 5-hydroxytryptamine receptor 7. Nature of the assay: Antagonist activity at human recombinant 5HT7 receptor expressed in CHOK1 cells assessed as inhibition of serotonon-induced increase in cAMP levels by HTRF assay relative to untreated control. The class given is functional, cell-based, CHO-K1.

In the case of `O=C1Cc2ccccc2N1CCCCN1CCc2ccccc2C1`, the Ki in assay [1] is 0.007 µM; in assay [2], 0.219 µM. Besides, the EC50 in assay [3] is 0.31 µM. Further, the Activity result in assay [3] (CHO-K1) is “Dose-dependent effect”; in assay [4], 40%; in assay [5], “Dose-dependent effect”. Moreover, the Ratio Ki in the assay filed under Homo sapiens came to 31.
Consider `O=C1Cc2ccccc2N1C/C=C/CN1CCN(c2cccc3ccccc23)CC1`, for which the values for the Ki in assay [1] and in assay [2] were 0.069 µM and 0.039 µM, respectively.
The like results for `O=C1Cc2ccccc2N1CCCCN1CCC(c2ccccc2)CC1` were, in that order, 0.16 µM and greater than 1 µM.
The like results for `O=C1Cc2ccccc2N1CC#CCN1CCN(c2cccc3ccccc23)CC1` were, in that order, greater than 1 µM and 0.026 µM.
The like results for `O=C1Cc2ccccc2N1CCCCCN1CCN(c2ccccc2)CC1` were, in that order, 0.063 µM and greater than 1 µM.
For the compound `O=C1Cc2ccccc2N1CCCCCN1CCN(c2cccc3[nH]cnc23)CC1`, the Ki in assay [1] was 0.068 µM; in assay [2], 0.0181 µM.
For `O=C1Cc2ccccc2N1CCCCN1CCN(c2cccc3ccccc23)CC1`, in that order: 0.047 µM and 0.022 µM.
For `COc1ccccc1N1CCN(CCCCN2C(=O)Cc3ccccc32)CC1`, in that order: 0.032 µM and greater than 1 µM.
The like results for `COc1ccccc1N1CCN(CCCCN2Cc3ccccc3C2=O)CC1` were, in that order, 0.158 µM and greater than 1 µM.
As for `O=C1Cc2ccccc2N1CCCCCN1CCN(c2cccc3ccccc23)CC1`, the values for the Ki in assay [1] and in assay [2] were 0.069 µM and 0.016 µM, respectively.
For `O=C1Cc2ccccc2N1Cc1cccc(CN2CCN(c3cccc4ccccc34)CC2)c1`, in that order: greater than 1 µM and greater than 1 µM.
The like results for `O=C1c2ccccc2CN1CCCCCN1CCN(c2ccccc2)CC1` were, in that order, 0.203 µM and greater than 1 µM.
The like results for `COc1ccccc1N1CCN(CCCCCN2C(=O)Cc3ccccc32)CC1` were, in that order, 0.063 µM and greater than 1 µM.
As for `O=C1Cc2ccccc2N1CCCN1CCc2ccccc2C1`, the Ki was 0.105 µM in assay [1] and greater than 1 µM in assay [2].
The like results for `O=C1Cc2ccccc2N1Cc1ccc(CN2CCN(c3cccc4ccccc34)CC2)cc1` were, in that order, greater than 1 µM and 0.181 µM.
Take `O=C1Cc2ccccc2N1CCN1CCc2ccccc2C1`: the Ki was 0.35 µM in assay [1] and greater than 1 µM in assay [2].
As for `O=C1c2cccc3cccc(c23)N1CCCCCN1CCN(c2ccccc2)CC1` [UCM-5600], in assay [1], the Ki worked out at 0.089 µM. In addition, the Activity in assay [6] stood at 92%.
As for `O=C1Cc2ccccc2N1C/C=C\CN1CCN(c2cccc3ccccc23)CC1`, the values for the Ki in assay [1] and in assay [2] were 0.25 µM and 0.0115 µM, respectively.
As for `O=C1c2ccccc2CN1CCCCN1CCN(c2ccccc2)CC1`, the inhibitory constant (Ki) was greater than 1 µM in assay [1] and 0.36 µM in assay [2].
The like results for `O=C1Cc2ccccc2N1CCCCN1CCN(c2ccccc2)CC1` were, in that order, 0.074 µM and 0.124 µM.
The like results for `O=C1Cc2ccccc2N1CCCCN1CCCC(c2ccccc2)C1` (stereo not drawn) were, in that order, 0.193 µM and greater than 1 µM.
Turning to `CN1C[C@@H](NS(=O)(=O)N(C)C)C[C@@H]2c3cccc4c3c(cn4C)C[C@H]21` [MESULERGINE], the IC50 in assay [7] worked out at 0.12 µM.
